Screening data from PubChem.
Neddyl block = inhibitors of cullin neddylation, primary screen, biochemical, TR-FRET, uHTS, NAE and Ubc12; AID 651699, 2012; actives 0.58% (n = 360,000); NEDD8-conjugating enzyme Ubc12 (Homo sapiens) + NEDD8-activating enzyme E1 regulatory …; inhibition, % at 25 µM; in the data active means inhibition above about 36%
HNF4A DNA FP = change in binding of human HNF4A to DNA, primary screen, biochemical, fluorescence polarization, FITC-DNA | Hepatocyte nuclear factor 4-alpha (Homo sapiens), P41235 | 1 h | activity change, % at 10 µM | actives 0.3% (n = 360,000) | AID 1224865, 2016; in the data active means activity change above about 30%, passing the limit was not always enough
PREPL inh = PREPL enzyme inhibitors, primary screen, biochemical, fluorescence polarization; Prolyl endopeptidase-like (Homo sapiens), Q4J6C6; recombinant PREPL, fluorescence polarization activity-based probe; inhibition, % at 5.96 µM; actives 0.68% (n = 320,000); in the data active means inhibition above about 43%;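 further: 0% = enzyme with DMSO and 100% = wells lacking enzyme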
CSN inh = inhibitors of CSN-mediated cullin deneddylation, primary screen, biochemical, fluorescence polarization, uHTS; Purified CSN, SCF-Nedd8-OG deneddylation; inhibition, % at 12.5 µM; actives 0.38% (n = 360,000);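 active means pattern-corrected inhibition above about 35%, with an unprinted fluorescence ratio check between 0.5 and 1.5, limit read from the data, passing the limit was not always enough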;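 further: 0% = enzyme with substrate and 100% = substrate without enzyme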
Target sequence (Q92905 whole entry, looked up, one chain of several): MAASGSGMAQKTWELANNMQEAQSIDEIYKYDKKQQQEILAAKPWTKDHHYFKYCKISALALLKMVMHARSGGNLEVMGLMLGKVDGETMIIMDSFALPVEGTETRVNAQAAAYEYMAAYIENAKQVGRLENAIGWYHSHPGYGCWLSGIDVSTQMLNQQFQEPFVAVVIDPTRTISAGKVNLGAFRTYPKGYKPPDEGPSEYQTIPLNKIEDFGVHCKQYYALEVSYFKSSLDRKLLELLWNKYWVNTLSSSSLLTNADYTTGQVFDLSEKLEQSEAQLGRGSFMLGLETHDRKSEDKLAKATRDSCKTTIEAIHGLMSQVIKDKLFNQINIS
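Detection – fluorescence polarization · System – HEK293T-derived human Csn5 enzyme · Controls – substrate-only high control, full reaction low control · Timing – 90 min, room temperature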
Rpn11 inh = Rpn11 (PSMD14) deubiquitinase inhibitors, primary screen, biochemical, fluorescence polarization, uHTS; 26S proteasome non-ATPase regulatory subunit 14 (Homo sapiens), O00487; human 26S proteasome, Ub4-pepOG fluorescence polarization; 20S core pre-blocked with epoxomicin; inhibition, % at 20 µM; actives 0.59% (n = 360,000); AID 588493, 2011;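 active means inhibition at 20 µM, scaled to each plate's controls, above about 33%, limit read from the data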
Target sequence (O00487 whole entry, looked up): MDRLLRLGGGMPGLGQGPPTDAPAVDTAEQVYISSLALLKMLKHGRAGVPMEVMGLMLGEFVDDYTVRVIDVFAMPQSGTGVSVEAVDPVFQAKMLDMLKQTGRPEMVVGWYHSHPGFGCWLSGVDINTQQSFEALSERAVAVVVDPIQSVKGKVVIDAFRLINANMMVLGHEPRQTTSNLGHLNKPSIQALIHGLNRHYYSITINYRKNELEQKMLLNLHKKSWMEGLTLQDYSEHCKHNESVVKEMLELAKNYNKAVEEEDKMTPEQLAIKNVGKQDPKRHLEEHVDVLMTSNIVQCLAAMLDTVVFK
Tb MetRS inh = T. brucei MetRS inhibitors, primary screen, biochemical, luminescence. purified T. brucei MetRS, ATP depletion, Kinase-Glo luminescence. inhibition, % at 11.9 µM. actives 0.4% (n = 360,000). AID 624268, 2012;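 active means inhibition above a per-plate cutoff of the control wells' mean inhibition plus 3 SD, cut at about 5.5% in these data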;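 further: 0% = DMSO wells median and 100% = median of wells with control inhibitor compound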
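assay system = parasite MetRS enzyme | timing = 15 min preincubation, 2 h reaction, all 25 °C | evaluation = percent inhibition relative to median high and low control wells | medium = HEPES buffer containing pyrophosphatase, BSA, spermine, DTT | compound = single dose, 11.9 µM final nominal, 0.9% final DMSO | detection = Kinase-Glo luminescence, ATP depletion format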
Rpn11 confirm = Rpn11 (PSMD14) deubiquitinase inhibitors, confirmation, biochemical, fluorescence polarization, single concentration. shares compounds with Rpn11 inh. AID 602318, 2012. actives 29% (n = 1,900). inhibition, % at 20 µM. purified human 26S proteasome, Ub4-pepOG fluorescence polarization; proteasome pretreated with epoxomicin
MMP-2 inh = MMP-2 enzyme inhibition, confirmation, counter-screen for RPN11 inhibitor project, biochemical, fluorescence, single concentration; shares compounds with Rpn11 inh; actives 4% (n = 1,900); inhibition, % at 20 µM; recombinant MMP-2, FRET peptide cleavage fluorescence;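 further: human MMP-2 activated beforehand with APMA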
Thrombin FP = bovine thrombin protease inhibition, confirmation, counter-screen for Rpn11 inhibitor project, biochemical, fluorescence polarization, single concentration. shares compounds with Rpn11 inh. bovine thrombin cleavage of Ub4-pepOG. inhibition, % at 20 µM. actives 13% (n = 1,900);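 active means mean inhibition at least 40% at 20 µM, or signal 3 deviations below plate average, so some actives read negative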;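 further: plate controls were thrombin with DMSO for no effect and buffer wells lacking thrombin for full effect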
* hit, by the source's call; · = not tested or not shown; + = active, no number. The list is not random: actives were taken first. Their share in the collection is about 2.4%. Unless noted, no stated cut-off is given here; in the data, active means inhibition above about 40%; inactive means the rest.

SMILES | Neddyl block | HNF4A DNA FP | PREPL inh | CSN inh | Rpn11 inh | Tb MetRS inh | Rpn11 confirm | MMP-2 inh | Thrombin FP
N#Cc1ccc(NC(=O)C2=COCCO2)cc1 | 2.2 | 5.4 | 0.3 | -3.7 | -0.1 | -0.6 | · | · | ·
O=C(CCNC(=O)c1ccccc1Cl)Nc1ccc(S(=O)(=O)Nc2nccs2)cc1 | 8.6 | 2.8 | 6.8 | 4.5 | -0.8 | -0.4 | · | · | ·
O=C(CN1CCN(C(c2ccccc2)c2ccccc2)CC1)N1CCOCC1 | -0.2 | 0.8 | 15.0 | 4.8 | -4.4 | 0.5 | · | · | ·
O=C(Nn1cnnc1)c1ccc(Br)s1 | 2.9 | 5.8 | -7.2 | -6.5 | 51.2* | -0.2 | -10.6 | 2.1 | -8.9
CCc1cc2c(=O)n(CCCOC)c(SCC(=O)Nc3oc(C)c4c(C)n[nH]c(=O)c34)nc2s1 | -14.4 | -0.1 | -3.3 | 2.7 | 5.2 | -0.2 | · | · | ·
CC(=O)c1cccc(NC(=O)CCc2nc3sc4c(c3c(=O)[nH]2)CCCC4)c1 | -401.3 | 14.5 | 2.3 | 15.4 | 44.3* | -0.1 | 55.1* | -4.4 | 41.2*
NS(=O)(=O)c1ccc(CCNC(=O)CCc2nc3sc4c(c3c(=O)[nH]2)CCCC4)cc1 | 7.0 | 1.4 | -8.3 | 7.8 | 41.0* | -0.3 | 26.3 | -28.5 | 15.6
CCc1nc2ccc(C(=O)N(C)Cc3ccccc3)cn2c1N(C)Cc1ccc(OC)cc1 | 18.3 | 1.4 | · | -1.7 | 8.3 | -0.1 | · | · | ·
COc1ccc(-c2cc(-c3ccc(C)cc3)nc(SCc3nnc(-c4ccccc4)o3)c2C#N)cc1OC | -0.8 | 11.5 | -17.3 | 18.5 | 122.4* | -0.8 | -4.3 | -21.1 | -7.5
O=C1/C(=C/c2cccnc2)SC(=S)N1Cc1ccco1 | -10.8 | 6.9 | · | 6.0 | 1.6 | -0.2 | · | · | ·
CCOC(=O)c1c(NC(=O)CSc2nc3cccnc3n2C)sc(C(C)=O)c1C | -94.2 | 6.5 | 6.3 | 3.4 | 34.6* | -0.1 | 20.7 | -22.5 | -4.7
C#CCOCCOCCOCCNc1nc(N2CCN(C(=O)CCCCCCCCCCNC(=O)[C@H]([C@@H](C)CC)n3cc(CCCCN=C(N)N)nn3)CC2)nc(N2CCN(C(=O)CCCCCCCCCCNC(=O)[C@@H]([C@H](C)O)n3cc(C)nn3)CC2)n1 | -14.4 | 186.0 | 37.9 | 96.9* | 71.3* | -0.6 | 15.2 | -13.9 | 19.6
COc1ccc(/C=C2\SC(=Nc3ccccc3Cl)NC2=O)c(OC)c1 | -9.3 | 5.1 | · | 0.9 | 3.9 | -0.2 | · | · | ·
CCOc1cc(/C=C2\SC(=O)N(c3ccc(O)cc3)C2=O)ccc1O | -32.4 | 8.2 | 9.0 | 26.6 | 67.5* | 1.0 | 15.2 | 1.0 | 6.1
O=C1c2ccccc2CCC12OC2c1ccc([N+](=O)[O-])cc1 (centres undefined) | -21.9 | 1.0 | · | -1.0 | 7.2 | 0.0 | · | · | ·
Cc1ccc(CS(=O)Cc2ccc(C(=O)NCc3cccs3)o2)cc1 (centres undefined) | -11.7 | 3.7 | -4.2 | -1.2 | 64.2* | -0.4 | -10.3 | -1.4 | -17.7
CCCNC(=O)C1(C)CCN(C(=O)c2cccc(C#N)c2)C1 (centres undefined) | 7.5 | 2.8 | · | -0.1 | -7.2 | -0.1 | · | · | ·
O=C(Nc1ccccc1)Nc1ccc(F)c([N+](=O)[O-])c1 | -15.9 | 3.0 | 14.7 | -15.7 | 7.2 | 4.1 | · | · | ·
CN(C)c1cccc(C(=O)OCC(=O)Nc2ccccc2Cl)c1 | · | -0.1 | 15.3 | 3.3 | -8.1 | -0.7 | · | · | ·
Cc1ccc(CS(=O)(=O)Cc2ccc(C(=O)NCc3cccs3)o2)cc1 | 4.1 | 4.0 | 0.9 | 2.0 | -0.3 | -0.5 | · | · | ·
CCCn1c(SC/C(O)=C(\C#N)c2nc3ccccc3[nH]2)n[nH]c1=O | 3.4 | 6.8 | 16.4 | 9.4 | 38.6* | -0.2 | 33.5 | -9.7 | 29.6
COc1cc(C(=O)C(=O)N2CCN(c3ccccc3)CC2)cc2ccccc12 | -3.9 | 0.9 | · | -2.6 | · | -0.3 | · | · | ·
O=C(N/N=C/c1ccco1)c1ccc(NC(=O)c2ccc(Cl)cc2)cc1 | 7.9 | -6.6 | 18.2 | 0.4 | 43.2* | -0.2 | -4.9 | -0.7 | -5.2
c1cc(C2CCCCC2)ccc1Oc1nc(N2CCOCC2)nc(N2CCOCC2)n1 | -0.5 | -20.4 | -0.5 | 0.7 | 130.9* | -0.4 | 6.7 | 19.2 | -12.6
Cc1cc(Br)ccc1SCC(=O)OC/C(O)=C(\C#N)c1nc2ccccc2[nH]1 | -50.4 | 27.5 | -13.7 | 4.0 | 46.2* | -0.1 | 18.1 | -44.2 | 0.0
SMILES | Neddyl block | HNF4A DNA FP | PREPL inh | CSN inh | Rpn11 inh | Tb MetRS inh | Rpn11 confirm | MMP-2 inh | Thrombin FP
CCC1CCCCN1CCCn1c(=S)[nH]c2ccccc2c1=O (centres undefined) | 2.2 | 9.1 | 12.4 | 0.5 | 72.5* | -0.6 | -1.8 | -5.5 | -8.6
C/C(=N\Nc1nc(-c2cc(C)ccc2C)cs1)c1cc2ccccc2oc1=O | -10.7 | 3.8 | 13.8 | -9.1 | 4.6 | -0.6 | · | · | ·
CCN(C(=O)COC(=O)CSc1ccccc1)c1c(N)n(Cc2ccccc2)c(=O)[nH]c1=O | 7.9 | 1.8 | -4.0 | -3.6 | -1.6 | -0.2 | · | · | ·
N#CC1=C(N)Oc2cc(O)c(Cl)cc2C1c1cccnc1 (centres undefined) | -13.7 | 8.8 | · | 0.0 | 56.9* | -0.8 | -12.9 | -28.4 | -11.7
Cc1nc2sccn2c(=O)c1S(=O)(=O)N1CCN(c2ccccc2F)CC1 | 8.8 | 0.3 | · | -0.4 | 5.0 | -0.1 | · | · | ·
Cc1cc(N2CCCC2)c(F)cc1/C=C\[N+](=O)[O-] | -2.4 | -1.1 | · | 31.2 | 64.1* | -0.9 | 60.2* | -53.2 | 21.6
Cc1ccc(CO/N=C\Cc2snc(Sc3ncc(C(F)(F)F)cc3Cl)c2C#N)cc1 | -11.8 | 19.9 | -7.9 | 19.9 | 44.7* | -0.9 | 60.1* | 9.7 | 49.1*
CCN1C(=O)/C(=C/c2c(C)nn(C)c2C)SC1=S | -30.1 | 10.3 | 11.8 | 10.0 | 38.4* | -0.1 | 32.8 | -32.2 | 21.4
